Reference: ChEMBL document CHEMBL4400568, “The design of 1,4-naphthoquinone derivatives and mechanisms underlying apoptosis induction through ROS-dependent MAPK/Akt/STAT3 pathways in human lung cancer cells” (Bioorg Med Chem, 2019)
Activity calls are given as the source filed them. The calls are words filed in the database; no cut-off is given here.

How the values were obtained:
NCI-H23 = test: Cytotoxicity against human NCI-H23 cells assessed as reduction in cell viability after 24 hrs by MTT assay; type: functional, cell-based
How it was run: (§1)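 Log-phase cells seeded at 1 × 10⁴ per well. Lung cancer lines (A549, NCI-H23, NCI-H460) and normal lines (IMR-90, QSG-7701, HEK-293A) each exposed to 1, 3, 10, 30 and 100 μM for 24 h. MTT (5 mg/mL stock) added for 2 h at 37°C, formazan dissolved in DMSO, absorbance read at 490 nm. Three independent experiments, mean ± SD.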

IMR-90 = test: Cytotoxicity against human IMR90 cells assessed as reduction in cell viability after 24 hrs by MTT assay; type: cell-based; details: imr-90, 24 h; how it was run: as §1
[1] = Cytotoxicity against HEK293A cells assessed as reduction in cell viability after 24 hrs by MTT assay; type: cell-based; details: human, hek293-a; how it was run: as §1
A549 [2] = test: Induction of apoptosis in human A549 cells assessed as decrease in Bcl-2 expression at 3 uM after 24 hrs by Western blot analysis; type: functional, cell-based
How it was run: (§2)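 A549 cells exposed to 3 μM for 3, 6, 12 or 24 h; where NAC is used, 10 mM NAC is added 30 min before 24 h treatment. Lysate protein (30 μg) is run on 12% SDS-PAGE, blotted to nitrocellulose, blocked in 5% milk, primary antibody overnight at 4°C, then HRP anti-IgG. β-actin loading control; densitometry; three independent experiments, mean ± SD.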

A549 [3] = test: Induction of apoptosis in human A549 cells assessed as late apoptotic cells at 3 uM after 3 hrs by Annexin V-FITC/propidium iodide staining-based flow cytometric analysis (reference value: 4.52%); type: functional
A549 [4] = test: Induction of apoptosis in human A549 cells assessed as early apoptotic cells at 3 uM after 6 hrs by Annexin V-FITC/propidium iodide staining-based flow cytometric analysis (reference value: 2.73%); type: functional
A549 [5] = test: Cell cycle arrest in human A549 cells assessed as accumulation of cells at G1 phase at 3 uM after 3 hrs by propidium iodide staining-based flow cytometric analysis (reference value: 57.65%); type: functional
A549 [6] = test: Cell cycle arrest in human A549 cells assessed as accumulation of cells at G2 phase at 3 uM after 3 hrs by propidium iodide staining-based flow cytometric analysis (reference value: 24.02%); type: functional
A549 [7] = test: Cell cycle arrest in human A549 cells assessed as accumulation of cells at G2 phase at 3 uM after 6 hrs by propidium iodide staining-based flow cytometric analysis (reference value: 24.02%); type: functional
A549 [8] = test: Cell cycle arrest in human A549 cells assessed as accumulation of cells at S phase at 3 uM after 12 hrs by propidium iodide staining-based flow cytometric analysis (reference value: 13.85%); type: functional
A549 [9] = test: Cell cycle arrest in human A549 cells assessed as accumulation of cells at G1 phase at 3 uM after 24 hrs by propidium iodide staining-based flow cytometric analysis (reference value: 57.65%); type: functional
A549 [10] = test: Cell cycle arrest in human A549 cells assessed as accumulation of cells at G1 phase at 3 uM by propidium iodide staining-based flow cytometric analysis; type: functional; details: TDE = time-dependent effect
A549 [11] = test: Cell cycle arrest in human A549 cells assessed as decrease in cyclinD1/E levels at 3 uM by Western blot analysis; type: functional, cell-based; details: TDE = time-dependent effect; how it was run: as §2
[12] = target: MAP kinase p38 (Homo sapiens) (UniProt O15264+Q15759+Q16539+P53778); test: Activation of p38 phosphorylation in human A549 cells at 3 uM after 3 to 24 hrs by Western blot analysis; type: cell-based; how it was run: as §2
[13] = target: T1, c-Jun N-terminal kinase, JNK (Homo sapiens) (UniProt P45983+P53779+P45984); test: Activation of JNK phosphorylation in human A549 cells at 3 uM after 3 to 24 hrs by Western blot analysis; type: cell-based; how it was run: as §2
[14] = target: T1, c-Jun N-terminal kinase, JNK (Homo sapiens); test: Modulation of JNK in human A549 cells assessed as decrease in STAT3 phosphorylation measured after 24 hrs in presence of JNK inhibitor SP600125 by Western blot analysis; type: cell-based
How it was run: (§3)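 A549 cells pre-incubated for 30 min with 12.1 μM kinase inhibitor: SB203580 (p38), SP600125 (JNK), FR180204 (ERK) or LY10249 (Akt). Compound treatment followed for 24 h. Lysates (30 μg protein) analysed by 12% SDS-PAGE and nitrocellulose immunoblot with HRP detection. Three independent experiments, mean ± SD.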

A549 [15] = test: Modulation of ERK in human A549 cells assessed as decrease in STAT3 phosphorylation measured after 24 hrs in presence of ERK inhibitor FR180204 by Western blot analysis; type: cell-based
[16] = target: RAC-alpha serine/threonine-protein kinase (Homo sapiens) (UniProt P31749); test: Modulation of AKT in human A549 cells assessed as decrease in CDK6 levels measured after 24 hrs in presence of Akt inhibitor-LY10249 by Western blot analysis; type: cell-based; how it was run: as §3
[17] = target: RAC-alpha serine/threonine-protein kinase (Homo sapiens) (UniProt P31749); test: Modulation of AKT in human A549 cells assessed as increase in p27 levels measured after 24 hrs in presence of Akt inhibitor-LY10249 by Western blot analysis; type: cell-based; how it was run: as §3
A549 [18] = test: Induction of ROS generation in human A549 cells assessed as intracellular ROS level at 3 uM after 12 hrs by DCFH-DA staining-based flow cytometric analysis (reference value: 51.8%); type: functional
How it was run: (§4)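 A549 cells loaded with DCFH-DA (10 μM per legend) for 30 min, then exposed to 3 μM at 37°C for 3, 6, 12 or 24 h. After two PBS washes, intracellular fluorescence is quantified by flow cytometry. Three independent experiments, mean ± SD.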

A549 [19] = test: Induction of ROS generation in human A549 cells assessed as intracellular ROS level at 3 uM after 24 hrs by DCFH-DA staining-based flow cytometric analysis (reference value: 51.8%); type: functional; how it was run: as §4
A549 [20] = test: Induction of apoptosis in human A549 cells assessed as early apoptotic cells at 3 uM in presence of NAC by Annexin V-FITC/propidium iodide staining-based flow cytometric analysis (reference value: 5.31%); type: functional
A549 [21] = test: Inhibition of ERK phosphorylation in human A549 cells at 3 uM after 24 hrs in presence of NAC by Western blot analysis; type: cell-based
How it was run: (§5)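 A549 cells pretreated with 10 mM NAC for 30 min, then exposed to compound for 24 h. Lysate protein (30 μg) resolved on 12% SDS-PAGE and transferred to nitrocellulose. Probed with primary antibodies overnight at 4°C, then HRP secondary. Band densities from three independent experiments, mean ± SD.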

A549 [22] = test: Inhibition of ERK in human A549 cells assessed as decrease in STAT3 phosphorylation at 3 uM after 24 hrs in presence of NAC by Western blot analysis; type: cell-based; how it was run: as §5
A549 [23] = test: Induction of apoptosis in human A549 cells assessed as increase in cleaved caspase-3 at 3 uM measured after 24 hrs in presence of NAC by Western blot analysis; type: functional, cell-based; how it was run: as §2
A549 [24] = test: Induction of apoptosis in human A549 cells assessed as increase in cleaved PARP at 3 uM measured after 24 hrs in presence of NAC by Western blot analysis; type: functional, cell-based; how it was run: as §2
A549 [25] = test: Induction of apoptosis in human A549 cells assessed as apoptotic morphological changes at 3 uM by Annexin V-FITC/propidium iodide staining-based flow cytometric analysis; type: functional, cell-based; details: TDE = time-dependent effect

RAC-alpha serine/threonine-protein kinase (Homo sapiens), sequence (P31749 whole entry): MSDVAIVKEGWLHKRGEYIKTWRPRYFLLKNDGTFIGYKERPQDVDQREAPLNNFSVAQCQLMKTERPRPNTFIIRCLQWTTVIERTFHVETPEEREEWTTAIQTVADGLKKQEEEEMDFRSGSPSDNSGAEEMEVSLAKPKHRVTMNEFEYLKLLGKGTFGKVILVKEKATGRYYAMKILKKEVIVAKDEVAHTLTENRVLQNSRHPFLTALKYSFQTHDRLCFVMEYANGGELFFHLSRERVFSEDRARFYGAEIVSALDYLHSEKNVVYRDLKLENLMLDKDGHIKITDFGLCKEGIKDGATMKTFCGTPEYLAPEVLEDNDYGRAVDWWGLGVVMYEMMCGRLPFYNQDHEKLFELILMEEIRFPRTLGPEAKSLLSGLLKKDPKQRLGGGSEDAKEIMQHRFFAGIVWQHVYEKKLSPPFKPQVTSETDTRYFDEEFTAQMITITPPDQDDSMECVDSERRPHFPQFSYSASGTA

| Compound | Activity (NCI-H23) | Activity (IMR-90) | Activity [1] | Activity (A549 [2]) | Activity (A549 [3]) | Activity (A549 [4]) | Activity (A549 [5]) | Activity (A549 [6]) | Activity (A549 [7]) | Activity (A549 [8]) | Activity (A549 [9]) | Activity (A549 [10]) | Activity (A549 [11]) | Activity [12] | Activity [13] | Activity [14] | Activity (A549 [15]) | Activity [16] | Activity [17] | Activity (A549 [18]) | further results |
| --- | --- | --- | --- | --- | --- | --- | --- | --- | --- | --- | --- | --- | --- | --- | --- | --- | --- | --- | --- | --- | --- |
| CCCCCCCCCS(=O)(=O)C12OC1C(=O)c1c(OC)ccc(OC)c1C2=O (centres undefined) | Active | Non-Toxic | Non-Toxic | Active | 5.43% | 14.47% | 61.21% | 26.58% | 22.02% | 7.18% | 71.38% | Tde | Tde | Active | Active | inactive | Active | Active | Active | 62.75% | Activity (A549 [19]): 70.81%; Activity (A549 [20]): 15.06%; inhibition (A549 [21]): inactive; inhibition (A549 [22]): inactive; Activity (A549 [23]): inactive; Activity (A549 [24]): inactive; Activity (A549 [25]): Tde |
| CCCS(=O)(=O)C12OC1C(=O)c1c(OC)ccc(OC)c1C2=O (centres undefined) | Active | Non-Toxic | Non-Toxic | Active | 5.11% | 16.31% | 60.85% | 23.47% | 18.26% | 9.06% | 72.02% | Tde | Tde | Active | Active | inactive | Active | Active | Active | 68.59% | Activity (A549 [19]): 76.35%; Activity (A549 [20]): 17.94%; inhibition (A549 [21]): inactive; inhibition (A549 [22]): inactive; Activity (A549 [23]): inactive; Activity (A549 [24]): inactive; Activity (A549 [25]): Tde |
